Rin1 Abl inh – inhibitors of human Rin1-Abl protein interaction. P00519+Q13671. TR-FRET Rin1/Abl binding, biochemical. inhibition, % at 7.35 µM. actives 0.4% (n = 360,000). AID 588664; in the data active means inhibition above about 5%, passing the limit was not always enough
Arr AP2 block – inhibitors of human beta-arrestin and AP2 interaction. inhibition, % at 10 µM. actives 0.31% (n = 340,000). FITC-arrestin peptide / GST-AP2 beads, flow cytometry; AP2 beta2 appendage carries R879A mutation;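 active means inhibition above a set limit, near 3 SD of compounds lacking own fluorescence, cut at about 54% in these data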
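System: GST-tagged AP2 beta2-adaptin appendage (R879A) on 4 µm glutathione beads / Reagent: FITC-arrestin peptide, 50 nM / Detection: HyperCyt-sampled flow cytometry, FL1 channel, ex 488/em 535 nm / Timing: 12 min plus 1 h, RT / Buffer or medium: PBS plus Tween 20 (0.05%) and BSA (0.1%)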
B2AR ag – human beta-2 adrenergic receptor agonism by FAP | P07550 | Am2.2-beta2AR cells, FAP receptor internalization, flow cytometry | response, % (no concentration beside the values) | actives 0.43% (n = 340,000) | AID 504454;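 active means response above a set limit, near 3 SD of response in nonfluorescent compounds, cut at about 42% in these data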
Target sequence (P07550 whole entry, looked up): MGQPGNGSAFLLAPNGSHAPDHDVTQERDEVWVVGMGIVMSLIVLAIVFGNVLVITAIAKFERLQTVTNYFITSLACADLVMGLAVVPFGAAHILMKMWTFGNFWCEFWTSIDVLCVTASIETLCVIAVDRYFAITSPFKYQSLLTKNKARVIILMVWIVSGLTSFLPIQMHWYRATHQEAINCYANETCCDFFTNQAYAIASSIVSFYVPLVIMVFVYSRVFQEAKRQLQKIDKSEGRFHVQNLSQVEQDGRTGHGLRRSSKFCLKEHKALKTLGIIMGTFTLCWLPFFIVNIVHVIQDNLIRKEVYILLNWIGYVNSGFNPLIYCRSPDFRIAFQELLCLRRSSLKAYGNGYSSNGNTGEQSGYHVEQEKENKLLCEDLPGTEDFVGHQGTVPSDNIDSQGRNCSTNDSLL
MBD2 inh – blocks human MBD2 binding to methylated DNA | Q9UBB5 | TR-FRET, MBD2 binding to methylated oligonucleotide | actives 0.31% (n = 370,000) | inhibition, % at 4.4 µM; in the data active means inhibition above about 13%
ABHD5 PLIN5 PPI – blocks binding of human ABHD5 to perilipin-5. inhibition, % at 4 µM. AID 602281. actives 0.78% (n = 360,000). Split G. princeps luciferase complementation, luminescence, 4 h;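 active means inhibition above the mean inhibition across every tested compound plus 3 SD, cut at about 22% in these data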
UHRF1 MBD2 ctr – UHRF1 methyl-DNA binding inhibition. Q96T88. UHRF1 binding to methylated oligo, TR-FRET. inhibition, % at 4.4 µM. actives 0.75% (n = 370,000). AID 687016;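 further: UHRF1 SRA domain binding a hemimethylated CpG hairpin DNA probe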
UHRF1 DNA bind – counter-screen for MBD2 inhibitors: human UHRF1 methylated DNA binding inhibitors. shares compounds with MBD2 inh. UHRF1 binding to methylated oligonucleotide, TR-FRET. inhibition, % at 4.4 µM. actives 25% (n = 1,000). AID 720530;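 further: UHRF1 SRA domain binding a labeled hemimethylated CpG hairpin DNA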
MBD2 confirm – MBD2-DBD methyl-DNA binding inhibition, TR-FRET confirmation | inhibition, % at 4.4 µM | actives 26% (n = 1,000) | TR-FRET MBD2-DBD binding to methylated oligonucleotide | AID 720531 | shares compounds with MBD2 inh; in the data active means inhibition above about 14%
A number is an active result; 0 = inactive; - = no result given. The list is not random: actives were taken first. Their share in the collection is about 2.5%. Unless noted, no stated cut-off is given here; in the data, active means inhibition above about 21%; inactive means the rest.

SMILES | Rin1 Abl inh | Arr AP2 block | B2AR ag | MBD2 inh | ABHD5 PLIN5 PPI | UHRF1 MBD2 ctr | UHRF1 DNA bind | MBD2 confirm
CCn1nc(C(=O)NNC(=O)c2ccccc2)c2ccccc2c1=O | 0 | 0 | 0 | 24.3 | 0 | 0 | 0 | 0
Cc1ccccc1CS(=O)(=O)Cc1ccc(C(=O)Nc2ccccc2C)o1 | - | - | - | 0 | - | 0 | - | -
CC(C)CN1C(=O)C[C@@]2(C(=O)N(C)c3ccc(NS(=O)(=O)C4CC4)cc32)C1c1ccccc1 (stereo partly drawn) | - | - | - | 15 | - | 0 | 0 | 0
CCOC(=O)C1CCCN(C(=O)c2cc(-c3ccco3)nc3ccccc23)C1 (stereo not drawn) | 0 | 0 | 0 | 20.2 | 0 | 37.6 | 38.8 | 24.5
CN(C)/C=C(/C(=O)c1ccccc1Cl)S(=O)(=O)c1ccccc1 | 0 | 0 | 0 | 0 | 0 | 0 | - | -
CCOc1ccc2oc(C(=O)O)c(C)c2c1 | 0 | 0 | 0 | 0 | 0 | 0 | - | -
N#C/C(=C\c1ccc(O)c(O)c1)C(=O)c1ccc(O)c(O)c1 | 0 | 0 | 0 | 19 | 0 | 64 | 67 | 29
Cc1c(C(N)=O)cc([N+](=O)[O-])cc1[N+](=O)[O-] | 0 | 0 | 0 | 17 | 0 | 23 | 0 | 0
CCOC(=O)c1[nH]ncc1CN1CCCC(C(=O)c2cccc3ccccc23)C1 (stereo not drawn) | 0 | 0 | 0 | 14 | 0 | 24 | 0 | 0
Cc1nccn1-c1ccc(C=O)cc1 | 0 | 0 | 0 | 40 | 0 | 0 | 0 | 0
OC(c1ccccc1)(c1ccccc1)C1CCN(CCCNc2ccc(Cl)cc2Cl)CC1 | - | - | - | 0 | - | 0 | - | -
COc1cc2c(cc1NC(=O)COC(=O)Cn1cnc3ccccc31)oc1ccccc12 | 0 | 0 | 0 | 18.6 | 0 | 0 | 0 | 0
COc1cccc(-n2c(=O)c3c(C)c(C(=O)N(C)C)sc3n(CC(=O)NCC3CCCO3)c2=O)c1 (stereo not drawn) | 0 | 0 | 0 | 16 | 0 | 0 | 0 | 0
CCCc1nc2sc3c(c2c(=O)n1NC(=O)CCC(=O)OC)CCCC3 | 0 | 0 | 0 | 0 | 0 | 0 | - | -
Cc1ccc(S(=O)(=O)N2CCOCC2)cc1NC(=O)Cn1c(=O)ccn(Cc2ccccc2)c1=O | 0 | 0 | 0 | 14 | 0 | 0 | 0 | 0
O=C(NCc1ccc(Cl)cc1)O[C@H]1CC[C@@]23CCCN2C(=O)CCC[C@H]3C1 | - | - | - | 0 | - | 0 | - | -
CCn1c(=O)n2n(c1=O)[C@H]1C[N+](Cc3ccc4c(c3)OCO4)=C(N)NC1=C(C)C2 | - | - | - | 0 | - | 0 | - | -
O=S1(=O)CC(O)C(NCc2cccnc2)C1 (stereo not drawn) | 0 | 0 | 0 | 0 | 0 | 0 | - | -
COC(=O)c1sc2nc(-c3ccco3)ccc2c1N | 0 | 0 | 0 | 16.1 | 0 | 55.1 | 0 | 0
COc1ccc(CCNC(=O)c2cc(-c3ccco3)nc3ccccc23)cc1 | - | - | - | 17 | - | 21 | 0 | 0
O=Cc1cccc(OC(=O)/C=C/c2ccco2)c1 | 0 | 0 | 0 | 17.4 | 0 | 48.2 | 48.1 | 24.6
CC[N+](CC)(CC)CCCCOc1ccc2c(c1)C(=O)c1cc(OCCCC[N+](CC)(CC)CC)ccc1-2 | 0 | 0 | 0 | 21 | 0 | 31 | 49 | 32
CCCCCC(=O)Nc1cc(S(=O)(=O)O)cc2cc(S(=O)(=O)O)cc(O)c12 | 0 | 0 | 0 | 97 | 0 | 99 | 103 | 113
COc1ccccc1/C=C1\SC(=S)N(CCC(=O)Nc2ccc(C(=O)O)c(O)c2)C1=O | 0 | 0 | 0 | 0 | 0 | 0 | - | -
CN1C2=N[C@H](c3ccc(Br)cc3)CC(=O)N2/C(=C\c2ccccc2)[C@@H]1c1ccccc1 | - | - | - | 0 | - | 0 | - | -
SMILES | Rin1 Abl inh | Arr AP2 block | B2AR ag | MBD2 inh | ABHD5 PLIN5 PPI | UHRF1 MBD2 ctr | UHRF1 DNA bind | MBD2 confirm
CN(C)[C@@H]1CCN(c2cccc3c2S(=O)(=O)N2CC[C@H](C2)O3)C1 | - | - | - | 0 | - | 0 | - | -
COc1cccc(C(C)(O)c2nc(-c3ccc(S(C)(=O)=O)cc3)cs2)c1 (stereo not drawn) | 0 | - | - | 0 | 0 | 0 | - | -
CCCCCCOC(=O)Cc1c(C)nc(-c2ccccc2)[nH]c1=O | 0 | 0 | 0 | 13 | 0 | 0 | 0 | 0
CC(=O)NC1CCCCN(Cc2cccc(F)c2)C1=O (stereo not drawn) | - | - | - | 0 | - | 0 | - | -
C[N+](=O)C1C(=O)Nc2ccccc21 (stereo not drawn) | - | - | - | 101 | 0 | 0 | 0 | 0
Cc1cccc(C(=O)Nc2nc3ncccn3c2-c2ccc(F)cc2)c1 | - | - | - | 0 | - | 0 | - | -
COC(=O)c1cc2c(ccc3ccccc32)oc1=O | 0 | 0 | 0 | 0 | 0 | 0 | - | -
CCN(CCO)c1nc(SC)nc2c1sc1nc(-c3ccco3)c3c(c12)CCC3 | 0 | 0 | 0 | - | 0 | - | - | -
Cc1ccc(NC(=S)c2nc3ccccc3[nH]2)c(C)c1 | 0 | 0 | 0 | 0 | 0 | 0 | - | -
Oc1ccc(N2CCN(Cc3c(-c4ccccc4)nc4ccccn34)CC2)cc1 | 0 | 0 | 0 | 80 | 0 | 0 | 0 | 0
Cc1nc(S/C(=C\c2ccc(-c3ccc(C(=O)O)c(Cl)c3)o2)C(=O)O)n[nH]1 | 0 | 0 | 0 | 27 | 0 | 88 | 53 | 0
COc1ccc2cc([C@H](C)C(=O)OCc3cn(CC(=O)c4ccc(O)cc4)nn3)ccc2c1 | 0 | 0 | 0 | 15 | 0 | 0 | 0 | 0
c1ccc(-c2csc(Nc3cccnc3)n2)nc1 | 0 | 0 | 0 | 27 | 0 | 0 | 0 | 0
COc1ccc(S(=O)(=O)N2CCOCC2)cc1NS(=O)(=O)/C=C/c1ccccc1 | 0 | 0 | 0 | 0 | 0 | 0 | - | -
Cc1ccc(C(=O)N2CCN(c3ccc(NC(=O)c4cc(C)cc(C)c4)cc3)CC2)cc1 | 0 | 0 | 0 | 0 | 0 | 0 | - | -
O=C(N=C1SC2CS(=O)(=O)CC2N1CCc1ccccc1)C1CCCCC1 (stereo not drawn) | 0 | 0 | 0 | 86.3 | 0 | 0 | 0 | 0
CC(C)[C@H](NC(=O)[C@@H]1CCCN1)C(=O)N1CCC2CCN(S(=O)(=O)c3ccccc3)CC21 (stereo partly drawn) | - | - | - | 0 | - | 0 | - | -
COc1ccc(S(=O)(=O)N2CCN(C(=O)c3cc4c(s3)CCC4)CC2)cc1 | 0 | 0 | 0 | 22 | 0 | 46 | 46 | 43
Cc1ccc2nc(C(C)(C)C)c(Cc3ccccc3C(F)(F)F)n2c1 | 0 | - | - | 15 | 0 | 21 | 0 | 0
COc1ccc(OC)c(N2C(=O)[C@@H]3C(c4ccccc4Cl)=NO[C@@H]3C2=O)c1 | 0 | 0 | 0 | 25.6 | 0 | 66.9 | 38.2 | 18.0
Cc1ccc(OS(=O)(=O)c2cn(C)c(=O)n(C)c2=O)cc1C | 0 | 0 | 0 | 0 | 0 | 0 | - | -
CCN(CC)CCCNc1nc2cc(OC)c(OC)cc2c2nc(-c3ccccc3)nn12 | 0 | 0 | 0 | 34.9 | 0 | 35.3 | 56.1 | 57.0
Cc1nn(-c2ccccc2)c(C)c1/C=N/NC(=O)c1cc(-c2cccc3ccccc23)n[nH]1 | 0 | 0 | 0 | 0 | 0 | 0 | - | -
Cc1nn(-c2ccc(Cl)cc2)c(=O)c2ccccc12 | 0 | 0 | 0 | 0 | 0 | 0 | - | -
